PubChem BioAssay
Records with an inconclusive call do not appear.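 The calls were made as follows, unless noted: active = cell viability at or below a set limit in both duplicate runs, the limit being the all-compound median minus 4 SD (cut at about 23% in these data, passing the limit was not always enough); inconclusive = no clear call, values can overlap the other calls; inactive = the rest.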

Experiments:
[1] = S. cerevisiae growth inhibition in permissive medium (OD615), pilot counter-assay for S. cerevisiae lifespan shortening project, permissive growth control (AID 705;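 active = growth inhibition above 25% in both replicates, a cutoff set 3 SD above the mean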); conditions: OD615, 24 h, at 10 µM, stronger effect = higher value
In short: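 Test system: Saccharomyces cerevisiae strain carrying genetically modified DeaD replicative-lifespan system; buffer or medium: SC raffinose/galactose permissive medium; dosing: one dose 10 µM, DMSO 0.25% final; times: 24 h exposure, 30 °C; measured by: OD at 615 nm; read-out basis: growth inhibition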

[2] = S. cerevisiae growth inhibition in restrictive medium, OD615, pilot screen, restrictive growth control, yeast lifespan reduction project (AID 706;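 active = growth inhibition above a set limit, 3 SD over mean compound inhibition, in both replicates, cut at about 43% in these data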;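 also: modified DeaD lifespan yeast strain shifted to restrictive glucose medium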); conditions: OD615, 48 h, at 10 µM, stronger effect = higher value
In short: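 material = engineered S. cerevisiae DeaD strain | buffer or medium = glucose-based CSMM-D restrictive medium | dosing = one concentration, 10 µM final, 0.25% DMSO | schedule = 4 h pre-growth plus 48 h compound exposure, 30 °C | detection = OD615 absorbance reading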

[3] = doxorubicin toxicity protection in MRP-1 cells – H69AR cells, CellTiter-Glo, duplicate, MRP-1 activator project, pilot screen (AID 807;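 active = viability increase at or above a cutoff of the median across tested compounds plus 3 SD, cut at about 8.5% in these data, passing the limit was not always enough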;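 also: compound pretreatment 18-22 h then 72 h combined with doxorubicin; 0% = doxorubicin alone and 100% = vehicle without doxorubicin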); conditions: H69AR viability with doxorubicin, CellTiter-Glo luminescence; at 10 µM; stronger effect = higher value
[4] = viability of HCT116 without oncogenic beta-catenin – human colon tumor cells, pilot screen (AID 823); conditions: HCT116 beta-catenin knockout viability, CellTiter-Glo, 60 h; at 10 µM; stronger effect = lower value;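 also: 0% = wells killed by 20 µM Hyamine and 100% = untreated DMSO cell wells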
[5] = viability of PTEN-null HCT116 cells – cell-based, HCT116 clonal line, CellTiter-Glo, pilot screen (AID 824;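 active = viability at or below 27.92% in each of two runs, the all-compound median minus 4 SD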;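 also: 0% = 20 µM Hyamine control and 100% = vehicle cell control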); conditions: HCT116 PTEN-deleted viability, 60 h, at 10 µM, stronger effect = lower value
[6] = RAM pathway blockade in budding yeast – dse1pr::URA3 reporter, 5-FOA selection, pilot screen (AID 869;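 active = inhibition over a set limit, the all-compound mean plus 3 SD, in both replicate runs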;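 also: 0% = DMSO wells with no growth and 100% = 10 µM 1-NA-PP1 with full growth; RAM network block rescues cells from 5-FOA so hits raise OD615 growth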); conditions: S. cerevisiae dse1pr::URA3 5-FOA growth, OD615, 2 d; at 10 µM; stronger effect = higher value; strain carries analog-sensitive mutant Cbk1 kinase
[7] = RAM signaling pathway blockade in yeast – S. cerevisiae, Pdr1DBD-CYC8 efflux-inhibited sensitized strain, primary screen (AID 1298;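 active = RAM network inhibition above 8.4% in each of two replicates, 3 SD over the compound average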;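 also: 0% = DMSO untreated cells without growth and 100% = 10 µM 1-NA-PP1 full growth; higher means more yeast growth rescued from 5-FOA killing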); conditions: S. cerevisiae cbk1-as DSE1-URA3 strain, 5-FOA growth OD615, 2 d; at 50 µM; stronger effect = higher value

CCOC(=O)c1nnn(-c2nonc2N)c1CN(C)Cc1ccccc1
inactive: growth inhibition [1] -7.27% | growth inhibition [2] -11.5% | viability increase [3] -4.12% | viability [4] 84% | viability [5] 88.1% | inhibition [6] 2.05% | RAM network inhibition [7] 4.2%

CC(=O)c1ccc(NC(=O)C2CCCN2S(=O)(=O)c2cccc3cccnc23)cc1 (stereo not drawn)
inactive: growth inhibition [1] -11.2% | growth inhibition [2] -8.78% | viability increase [3] -1.7% | viability [4] 98.1% | viability [5] 95.8% | inhibition [6] 0.505% | RAM network inhibition [7] 5.11%

O=C(CCS(=O)(=O)c1cccc2nonc12)N1CCOCC1
inactive: growth inhibition [1] -6.54% | growth inhibition [2] -14.3% | viability increase [3] -2.16% | viability [4] 88% | viability [5] 100% | inhibition [6] 2.56% | RAM network inhibition [7] 2.65%

Cc1cccc(N2CCN(C(=O)C3CCCN(S(=O)(=O)c4cccc5cccnc45)C3)CC2)c1C (stereo not drawn)
inactive: growth inhibition [1] -6.73% | growth inhibition [2] 12.1% | viability increase [3] -4.58% | viability [4] 30.5% | viability [5] 35.8% | inhibition [6] 1.32% | RAM network inhibition [7] 1%

O=C(NCCc1ccccc1)c1ccncc1
inactive: growth inhibition [1] -5.38% | growth inhibition [2] 4.46% | viability increase [3] -0.91% | viability [4] 88.8% | viability [5] 93.5% | inhibition [6] 1.67% | RAM network inhibition [7] 0.86%

CCOc1ccc(CCNC(=O)c2nnc(Cc3ccc(F)cc3)o2)cc1OCC
inactive: growth inhibition [1] -5.33% | growth inhibition [2] 7.65% | viability increase [3] -2.55% | viability [4] 103% | viability [5] 95.2% | inhibition [6] 1.5% | RAM network inhibition [7] 5.06%

CCc1ccccc1S(=O)(=O)Cc1ccc(C(=O)NC(C)C)o1
inactive: growth inhibition [1] -2.43% | growth inhibition [2] -2.4% | viability increase [3] -1.52% | viability [4] 107% | viability [5] 97.6% | inhibition [6] 1.24% | RAM network inhibition [7] 3.36%

O=C(Cn1cc2c(n1)CCCC2)NCC1CCCO1 (stereo not drawn)
inactive: growth inhibition [1] -2.07% | growth inhibition [2] 3.85% | viability increase [3] 0.41% | viability [4] 103% | viability [5] 95.9% | inhibition [6] 1.89% | RAM network inhibition [7] 4.01%

CCCN(CCC)C(=O)COc1cc(=O)n(CC)c2ccccc12
inactive: growth inhibition [1] -17.4% | growth inhibition [2] -2.75% | viability increase [3] -1.75% | viability [4] 99.8% | viability [5] 89.3% | inhibition [6] 0.52% | RAM network inhibition [7] 0.9%

O=C(CSCC(=O)N1CCOCC1)Nc1ccccc1
inactive: growth inhibition [1] -11.4% | growth inhibition [2] -8.24% | viability increase [3] -0.42% | viability [4] 97.2% | viability [5] 97.8% | inhibition [6] 0.42% | RAM network inhibition [7] 2.75%

O=C(CN1CCOc2ccccc21)N1CCCC1
inactive: growth inhibition [1] -21.1% | growth inhibition [2] -8.8% | viability increase [3] -5.56% | viability [4] 100% | viability [5] 90.5% | inhibition [6] 0.98% | RAM network inhibition [7] 1.32%

Cc1c(NC(=O)c2ccc3c(c2)OCO3)c(=O)n(-c2ccccc2)n1C
inactive: growth inhibition [1] -8.08% | growth inhibition [2] -23.4% | viability increase [3] -0.33% | viability [4] 104% | viability [5] 101% | inhibition [6] 0.345% | RAM network inhibition [7] 2.71%

O=C(NC(=O)c1ccccc1)OCC(F)(F)F
inactive: growth inhibition [1] -6.06% | growth inhibition [2] -1.48% | viability increase [3] 0.71% | viability [4] 98.9% | viability [5] 103% | inhibition [6] 0.34% | RAM network inhibition [7] 3.03%

CC1CCC(n2c(=S)[nH]c3ccccc3c2=O)CC1 (stereo not drawn)
inactive: growth inhibition [1] 13% | growth inhibition [2] 23% | viability increase [3] -4.34% | viability [4] 81.5% | viability [5] 75.4% | inhibition [6] 0.285% | RAM network inhibition [7] 5.25%

CC(=O)N1CCC2(CC1)C(C#N)=C(N)Oc1n[nH]c(C)c12
inactive: growth inhibition [1] -6.98% | growth inhibition [2] 14.8% | viability increase [3] 0.18% | viability [4] 97.9% | viability [5] 98.2% | inhibition [6] 1.04% | RAM network inhibition [7] 6.55%

CN(C)S(=O)(=O)c1ccc(C(=O)Nc2ccc(OCC(=O)N3CCOCC3)cc2)cc1
inactive: growth inhibition [1] 0.98% | growth inhibition [2] -1.1% | viability increase [3] -1.5% | viability [4] 97.7% | viability [5] 97.9% | inhibition [6] 2.33% | RAM network inhibition [7] 0.86%

Cc1ccc(S(=O)(=O)c2nc(S(C)(=O)=O)sc2N(C)C)cc1
inactive: growth inhibition [1] 0.44% | growth inhibition [2] -4.42% | viability increase [3] -5.6% | viability [4] 86% | viability [5] 86.9% | inhibition [6] 0.565% | RAM network inhibition [7] 2.51%

CC1CCCCN1CCNC(=O)c1cc2c(=O)n(C)c3ccccc3c2n1C (stereo not drawn)
inactive: growth inhibition [1] -12.9% | growth inhibition [2] -9.04% | viability increase [3] -6.71% | viability [4] 78.9% | viability [5] 72.7% | inhibition [6] 2.5% | RAM network inhibition [7] 1.31%

Cc1ccc2cc(CCNS(=O)(=O)c3ccc(F)cc3)c(=O)[nH]c2c1
inactive: growth inhibition [1] -11.5% | growth inhibition [2] -8.69% | viability increase [3] -1.91% | viability [4] 93% | viability [5] 80.5% | inhibition [6] 1.72% | RAM network inhibition [7] 1.31%

C=CC1C(N2CCOCC2)C(C)(C)S1(=O)=O (stereo not drawn)
inactive: growth inhibition [1] 4.78% | growth inhibition [2] 5.46% | viability increase [3] -1.46% | viability [4] 102% | viability [5] 101% | inhibition [6] 1.38% | RAM network inhibition [7] -0.28%

COc1ccc(O)c(C(=O)c2cnn(C(=O)c3cc(C)oc3C)c2)c1
inactive: growth inhibition [1] -9.76% | growth inhibition [2] -11.3% | viability increase [3] -1.89% | viability [4] 97.2% | viability [5] 88.7% | inhibition [6] 2.02% | RAM network inhibition [7] 1.5%

CCN1CCN(C(=O)CSCc2nc(-c3ccc(OC)c(OC)c3)oc2C)CC1
inactive: growth inhibition [1] -3.83% | growth inhibition [2] -7.22% | viability increase [3] -1.52% | viability [4] 101% | viability [5] 101% | inhibition [6] 0.475% | RAM network inhibition [7] 1.3%

COc1ccc(NC(=O)C2CCCN(S(=O)(=O)c3cccnc3)C2)c(OC)c1 (stereo not drawn)
inactive: growth inhibition [1] -9.3% | growth inhibition [2] -2.6% | viability increase [3] 1.08% | viability [4] 104% | viability [5] 97.1% | inhibition [6] 1.57% | RAM network inhibition [7] -0.22%

Cc1cccc(OCc2nc(C#N)c(N3CC(C)CC(C)C3)o2)c1 (stereo not drawn)
inactive: growth inhibition [1] 0.505% | growth inhibition [2] -2.89% | viability increase [3] 3.8% | viability [4] 63.5% | viability [5] 65.3% | inhibition [6] 1.85% | RAM network inhibition [7] 5.88%
